Reference: ChEMBL document CHEMBL4699517 (Bioorg Med Chem Lett, 2020)
Active and inactive are the calls of the source. The calls are words filed in the database; no cut-off is given here.

What was measured:
[1] = Toxicity in NOD/SCID mouse assessed as animal survival at 5 mg/kg, ip dosed 3 times per week and measured after 24 days of treatment; format: organism-based; settings: in vivo, time 24 day
Outline: (§1)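 Six-week-old male NOD/SCID mice, 4 per group, received 5 mg/kg IP every other day, three times per week. Animals were monitored throughout dosing and euthanized after 24 days of treatment. Survival over the dosing period was plotted as a survival curve.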

[2] = Toxicity in NOD/SCID mouse assessed as animal survival at 10 mg/kg, ip dosed 3 times per week and measured after 24 days of treatment; format: organism-based; settings: in vivo, time 24 day
[3] = biological target: Phosphatidylinositol 4,5-bisphosphate 3-kinase catalytic subunit gamma isoform (Homo sapiens) (UniProt P48736); experiment: Inhibition of PI3Kgamma in human Raji cells assessed as inhibition of cell viability at 100 nM after 72 hrs by CellTiter-Glo luminescence assay; format: cell-based
Phosphatidylinositol 4,5-bisphosphate 3-kinase catalytic subunit gamma isoform (Homo sapiens), sequence (P48736 whole entry, looked up, canonical isoform): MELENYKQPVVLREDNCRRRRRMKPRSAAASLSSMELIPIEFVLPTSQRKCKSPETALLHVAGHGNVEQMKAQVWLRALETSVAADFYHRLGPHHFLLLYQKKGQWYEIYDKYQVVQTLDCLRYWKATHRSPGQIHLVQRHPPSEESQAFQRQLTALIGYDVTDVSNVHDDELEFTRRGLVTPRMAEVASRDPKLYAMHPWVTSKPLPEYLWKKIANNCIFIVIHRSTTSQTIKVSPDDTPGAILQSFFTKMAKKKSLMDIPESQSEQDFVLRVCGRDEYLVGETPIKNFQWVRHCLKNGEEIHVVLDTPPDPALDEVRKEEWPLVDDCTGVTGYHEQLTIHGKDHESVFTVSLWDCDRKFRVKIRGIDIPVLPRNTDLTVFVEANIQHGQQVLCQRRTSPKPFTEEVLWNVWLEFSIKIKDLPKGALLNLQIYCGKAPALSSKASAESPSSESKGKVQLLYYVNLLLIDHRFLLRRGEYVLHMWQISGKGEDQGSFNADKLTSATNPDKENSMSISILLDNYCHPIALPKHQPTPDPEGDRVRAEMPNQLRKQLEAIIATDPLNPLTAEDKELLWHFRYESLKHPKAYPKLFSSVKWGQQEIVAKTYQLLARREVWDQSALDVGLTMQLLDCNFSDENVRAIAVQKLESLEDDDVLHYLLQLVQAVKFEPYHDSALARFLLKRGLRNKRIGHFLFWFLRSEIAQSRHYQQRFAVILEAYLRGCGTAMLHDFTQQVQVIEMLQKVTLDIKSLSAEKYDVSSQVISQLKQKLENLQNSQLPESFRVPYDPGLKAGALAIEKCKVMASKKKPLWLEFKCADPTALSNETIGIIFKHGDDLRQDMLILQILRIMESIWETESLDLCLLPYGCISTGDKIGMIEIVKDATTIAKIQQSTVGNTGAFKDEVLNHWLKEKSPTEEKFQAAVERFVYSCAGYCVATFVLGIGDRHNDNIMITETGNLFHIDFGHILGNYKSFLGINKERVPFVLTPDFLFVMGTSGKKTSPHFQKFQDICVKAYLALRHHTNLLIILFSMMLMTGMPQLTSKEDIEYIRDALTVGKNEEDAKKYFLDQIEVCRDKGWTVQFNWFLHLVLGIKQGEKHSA

[4] = biological target: Phosphatidylinositol 4,5-bisphosphate 3-kinase catalytic subunit gamma isoform (Homo sapiens) (UniProt P48736); experiment: Inhibition of PI3Kgamma in human SUDHL-6 cells assessed as inhibition of cell viability at 100 nM after 72 hrs by CellTiter-Glo luminescent assay; format: cell-based; settings: SU-DHL-6
[5] = biological target: Phosphatidylinositol 4,5-bisphosphate 3-kinase catalytic subunit gamma isoform (Homo sapiens) (UniProt P48736); experiment: Inhibition of PI3Kgamma in human SUDHL-10 cells assessed as inhibition of cell viability at 100 nM after 72 hrs by CellTiter-Glo luminescent assay; format: cell-based; settings: SU-DHL-10
[6] = biological target: Phosphatidylinositol 4,5-bisphosphate 3-kinase catalytic subunit gamma isoform (Homo sapiens) (UniProt P48736); experiment: Inhibition of PI3Kgamma in human MOLT-4 cells assessed as inhibition of cell viability at 100 nM after 72 hrs by CellTiter-Glo luminescent assay; format: cell-based
[7] = biological target: Phosphatidylinositol 4,5-bisphosphate 3-kinase catalytic subunit gamma isoform (Homo sapiens) (UniProt P48736); experiment: Inhibition of PI3Kgamma in human RPMI-8226 cells assessed as inhibition of cell viability at 100 nM after 72 hrs by CellTiter-Glo luminescent assay; format: cell-based
[8] = biological target: Phosphatidylinositol 4,5-bisphosphate 3-kinase catalytic subunit gamma isoform (Homo sapiens) (UniProt P48736); experiment: Inhibition of PI3Kgamma in human LCL-1 cells assessed as inhibition of cell viability at 100 nM after 72 hrs by CellTiter-Glo luminescent assay; format: cell-based
[9] = Toxicity in NOD/SCID mouse assessed as animal death rate at 5 mg/kg, ip dosed 3 times per week and measured after 24 days of treatment; format: organism-based; settings: in vivo, time 24 day, read-out: Activity; outline: as §1
[10] = Toxicity in NOD/SCID mouse assessed as animal survival at 5 to 10 mg/kg, ip dosed 3 times per week and measured at >3 weeks of treatment; format: organism-based; settings: in vivo, 504 h, dose 5-10 mg/kg

Compound	survival at 576 h [1]	survival at 576 h [2]	inhibition [3]	inhibition [4]	inhibition [5]	inhibition [6]	inhibition [7]	inhibition [8]	mortality at 576 h [9]	Activity [10]
COC(=O)[C@@]12OC[C@]34[C@H]([C@@H](O)[C@@H]1O)[C@@]1(C)CC(=O)C(OC(=O)CNC(=O)OC(C)(C)C)=C(C)[C@@H]1C[C@H]3OC(=O)[C@H](OC(=O)C=C(C)C)[C@@H]24	50%	0%	Active	–	–	–	–	–	–	–
COC(=O)[C@@]12OC[C@]34[C@H]([C@@H](O)[C@@H]1O)[C@@]1(C)CC(=O)C(O)=C(C)[C@@H]1C[C@H]3OC(=O)[C@H](OC(=O)C=C(C)C)[C@@H]24	75%	25%	Active	Active	Active	Active	Active	Active	25%	–
COC(=O)[C@@]12OC[C@]34[C@H]([C@@H](O)[C@@H]1O)[C@@]1(C)CC(=O)C(OC(=O)C[C@H](C)N)=C(C)[C@@H]1C[C@H]3OC(=O)[C@H](OC(=O)C=C(C)C)[C@@H]24	100%	–	Active	–	–	–	–	–	–	Non-Toxic
COC(=O)[C@@]12OC[C@]34[C@H]([C@@H](O)[C@@H]1O)[C@@]1(C)CC(=O)C(OC(=O)C[C@@H](C)N)=C(C)[C@@H]1C[C@H]3OC(=O)[C@H](OC(=O)C=C(C)C)[C@@H]24	–	–	Active	Active	Active	Active	Active	Active	–	–
